According to ChEMBL document CHEMBL1149852, “Antimycobacterial serratamolides and diacyl peptoglucosamine derivatives from Serratia sp” (2008):

How the values were obtained:
Assay type in all cases: functional
[1] = tested on: Mycolicibacterium smegmatis; test: Antimycobacterial activity against Mycobacterium smegmatis
How it was run: (§1)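 Broth microdilution MIC. Purified compound given as serial 2-fold dilutions in Mueller-Hinton broth in 96-well plates. Inoculum made by scraping colonies from EBS agar plates (EBS: casein peptone 0.5%, glucose 0.5%, meat/yeast extract 0.1% each, 50 mM HEPES, pH 7.0) into EBS medium, then added to 5 × 10^5 CFU/mL. MIC taken as lowest concentration inhibiting 99% of inoculum.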

[2] = tested on: Mycolicibacterium diernhoferi; test: Antimycobacterial activity against Mycobacterium diernhoferi; how it was run: as §1
Mycolicibacterium phlei = test: Antimycobacterial activity against Mycobacterium phlei; how it was run: as §1

Measured: MIC

CCCCCCC[C@@H]1CC(=O)N[C@@H](CO)C(=O)O[C@H](CCCCCCC)CC(=O)N[C@@H](CO)C(=O)O1 [SERRATAMOLIDE A]
180 µM: [1] | [2] | Mycolicibacterium phlei

CCCCCCCCCCCCCC(=O)N[C@H](C(=O)O[C@H]1O[C@H](CO)[C@@H](O)[C@H](O)[C@H]1NC(=O)CCC)C(C)C
180 µM: [1] | [2] | Mycolicibacterium phlei

CCCCCCC[C@@H]1CC(=O)N[C@@H](CO)C(=O)O[C@H](CCCCCC)CC(=O)N[C@@H](CO)C(=O)O1 [SERRATAMOLIDE F]
180 µM: [1] | [2] | Mycolicibacterium phlei

CCCCCCCC[C@@H]1CC(=O)N[C@@H](CO)C(=O)O[C@H](CCCCCCC)CC(=O)N[C@@H](CO)C(=O)O1 [SERRATAMOLIDE D]
180 µM: [1] | [2] | Mycolicibacterium phlei

CCCCCCCCC[C@@H]1CC(=O)N[C@@H](CO)C(=O)O[C@H](CCCCCCC)CC(=O)N[C@@H](CO)C(=O)O1 [SERRATAMOLIDE C]
180 µM: [1] | [2] | Mycolicibacterium phlei

CCCCCCC/C=C\CCCCCCC(=O)N[C@H](C(=O)O[C@H]1O[C@H](CO)[C@@H](O)[C@H](O)[C@H]1NC(=O)CCC)C(C)C
180 µM: [1] | [2] | Mycolicibacterium phlei

CCCCCCC[C@@H]1CC(=O)N[C@@H](CO)C(=O)O[C@H](CCCCC)CC(=O)N[C@@H](CO)C(=O)O1 [SERRATAMOLIDE E]
180 µM: [1] | [2] | Mycolicibacterium phlei

CCCCCC/C=C\C[C@@H]1CC(=O)N[C@@H](CO)C(=O)O[C@H](CCCCCCC)CC(=O)N[C@@H](CO)C(=O)O1 [SERRATAMOLIDE B]
180 µM: [1] | [2] | Mycolicibacterium phlei

CCCCCCCCCCCCCCC(=O)N[C@H](C(=O)O[C@H]1O[C@H](CO)[C@@H](O)[C@H](O)[C@H]1NC(=O)CCC)C(C)C
180 µM: [1] | [2] | Mycolicibacterium phlei
